Test system: ERH
Test: Co-immunoprecipitation and Western blot of DGCR8 mutants and fragments with ERH
Type: binding, human
Conditions: co-IP / Western blot, overexpressed DGCR8 mutants, HEK293E, RNase A
Procedure, shortened: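 HEK293E cells at 50% confluence were transfected with 5 μg total of Flag-, HA- or myc-tagged plasmids using branched/linear PEI (1:1) and harvested after 2 days. Anti-Flag, anti-HA or protein G-bound anti-myc beads were incubated with lysate 1–2 h at 4°C, washed three times and eluted in SDS buffer for western blot.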

Molecule	interaction with ERH
DG115–773: 1–114 aa of DGCR8 was deleted (protein) LKDVKISVSFTESCRSKDRKVLYTGAERDVRAECGLLLSPVSGDVHACPFGGSVGDGVGIGGESADKKDEENELDQEKRVEYAVLDELEDFTDNLELDEEGAGGFTAKAIVQRDRVDEEALNFPYEDDFDNDVDALLEEGLCAPKKRRTEEKYGGDSDHPSDGETSVQPMMTKIKTVLKSRGRPPTEPLPDGWIMTFHNSGVPVYLHRESRVVTWSRPYFLGTGSIRKHDPPLSSIPCLHYKKMKDNEEREQSSDLTPSGDVSPVKPLSRSAELEFPLDEPDSMGADPGPPDEKDPLGAEAAPGALGQVKAKVEVCKDESVDLEEFRSYLEKRFDFEQVTVKKFRTWAERRQFNREMKRKQAESERPILPANQKLITLSVQDAPTKKEFVINPNGKSEVCILHEYMQRVLKVRPVYNFFECENPSEPFGASVTIDGVTYGSGTASSKKLAKNKAARATLEILIPDFVKQTSEEKPKDSEELEYFNHISIEDSRVYELTSKAGLLSPYQILHECLKRNHGMGDTSIKFEVVPGKNQKSEYVMACGKHTVRGWCKNKRVGKQLASQKILQLLHPHVKNWGSLLRMYGRESSKMVKQETSDKSVIELQQYAKKNKPNLHILSKLQEEMKRLAEEREETRKKPKMSIVASAQPGGEPLCTVDV	could not pull down ERH
DG_Ala mut: V105A/F108A/L112A/L114A/L115A (protein) METDESPSPLPCGPAGEAVMESRARPFQALPREQSPPPPLQTSSGAEVMDVGSGGDGQSELPAEDPFNFYGASLLSKGSFSKGRLLIDPNCSGHSPRTARHAPAARKASPDAKAAKDVKISVSFTESCRSKDRKVLYTGAERDVRAECGLLLSPVSGDVHACPFGGSVGDGVGIGGESADKKDEENELDQEKRVEYAVLDELEDFTDNLELDEEGAGGFTAKAIVQRDRVDEEALNFPYEDDFDNDVDALLEEGLCAPKKRRTEEKYGGDSDHPSDGETSVQPMMTKIKTVLKSRGRPPTEPLPDGWIMTFHNSGVPVYLHRESRVVTWSRPYFLGTGSIRKHDPPLSSIPCLHYKKMKDNEEREQSSDLTPSGDVSPVKPLSRSAELEFPLDEPDSMGADPGPPDEKDPLGAEAAPGALGQVKAKVEVCKDESVDLEEFRSYLEKRFDFEQVTVKKFRTWAERRQFNREMKRKQAESERPILPANQKLITLSVQDAPTKKEFVINPNGKSEVCILHEYMQRVLKVRPVYNFFECENPSEPFGASVTIDGVTYGSGTASSKKLAKNKAARATLEILIPDFVKQTSEEKPKDSEELEYFNHISIEDSRVYELTSKAGLLSPYQILHECLKRNHGMGDTSIKFEVVPGKNQKSEYVMACGKHTVRGWCKNKRVGKQLASQKILQLLHPHVKNWGSLLRMYGRESSKMVKQETSDKSVIELQQYAKKNKPNLHILSKLQEEMKRLAEEREETRKKPKMSIVASAQPGGEPLCTVDV	impaired in ERH binding
Deletion of the N-terminus of DGCR8 (1–275 aa): DGCR8 with deletion of 1–275 aa (protein, UniProt Q8WYQ5 276-773, looked up, fragment) DGETSVQPMMTKIKTVLKSRGRPPTEPLPDGWIMTFHNSGVPVYLHRESRVVTWSRPYFLGTGSIRKHDPPLSSIPCLHYKKMKDNEEREQSSDLTPSGDVSPVKPLSRSAELEFPLDEPDSMGADPGPPDEKDPLGAEAAPGALGQVKAKVEVCKDESVDLEEFRSYLEKRFDFEQVTVKKFRTWAERRQFNREMKRKQAESERPILPANQKLITLSVQDAPTKKEFVINPNGKSEVCILHEYMQRVLKVRPVYNFFECENPSEPFGASVTIDGVTYGSGTASSKKLAKNKAARATLEILIPDFVKQTSEEKPKDSEELEYFNHISIEDSRVYELTSKAGLLSPYQILHECLKRNHGMGDTSIKFEVVPGKNQKSEYVMACGKHTVRGWCKNKRVGKQLASQKILQLLHPHVKNWGSLLRMYGRESSKMVKQETSDKSVIELQQYAKKNKPNLHILSKLQEEMKRLAEEREETRKKPKMSIVASAQPGGEPLCTVDV	abrogated the interaction
DGΔ96–115: 96–115 aa of DGCR8 was removed (protein) METDESPSPLPCGPAGEAVMESRARPFQALPREQSPPPPLQTSSGAEVMDVGSGGDGQSELPAEDPFNFYGASLLSKGSFSKGRLLIDPNCSGHSKDVKISVSFTESCRSKDRKVLYTGAERDVRAECGLLLSPVSGDVHACPFGGSVGDGVGIGGESADKKDEENELDQEKRVEYAVLDELEDFTDNLELDEEGAGGFTAKAIVQRDRVDEEALNFPYEDDFDNDVDALLEEGLCAPKKRRTEEKYGGDSDHPSDGETSVQPMMTKIKTVLKSRGRPPTEPLPDGWIMTFHNSGVPVYLHRESRVVTWSRPYFLGTGSIRKHDPPLSSIPCLHYKKMKDNEEREQSSDLTPSGDVSPVKPLSRSAELEFPLDEPDSMGADPGPPDEKDPLGAEAAPGALGQVKAKVEVCKDESVDLEEFRSYLEKRFDFEQVTVKKFRTWAERRQFNREMKRKQAESERPILPANQKLITLSVQDAPTKKEFVINPNGKSEVCILHEYMQRVLKVRPVYNFFECENPSEPFGASVTIDGVTYGSGTASSKKLAKNKAARATLEILIPDFVKQTSEEKPKDSEELEYFNHISIEDSRVYELTSKAGLLSPYQILHECLKRNHGMGDTSIKFEVVPGKNQKSEYVMACGKHTVRGWCKNKRVGKQLASQKILQLLHPHVKNWGSLLRMYGRESSKMVKQETSDKSVIELQQYAKKNKPNLHILSKLQEEMKRLAEEREETRKKPKMSIVASAQPGGEPLCTVDV	could not pull down ERH

— paper PMC7641749 (Nucleic Acids Research, 2020)
